Results: ChEMBL document CHEMBL1146273, “Kynurenic acid amides as novel NR2B selective NMDA receptor antagonists” (Bioorg Med Chem Lett, 2007)

Assays:
Glutamate NMDA receptor [1] = assay: Inhibition of NMDA receptor in rat cortical cells assessed as NMDA-evoked increase in intracellular calcium level; assay type: cell-based
In short: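 Rat cortical cell culture loaded with Fluo-4/AM. Baseline and NMDA-evoked intracellular Ca2+ changes monitored by fluorimetry on a plate reader. Number of experiments (n) given per compound.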

Rattus norvegicus = species: Rattus norvegicus; assay: Inhibition of human recombinant NR1/NR2A receptor expressed in rat cortical cells assessed as NMDA-evoked increase in intracellular calcium level at 15 uM; assay type: cell-based
In short: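 Fluo-4/AM Ca2+ fluorimetry on a plate reader, applied to cells expressing recombinant NR1/NR2A receptors. Inhibition (%) of the NMDA-evoked intracellular Ca2+ increase measured at 15 µM compound.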

Mus musculus [2] = assay: Analgesic activity against formalin-induced pain in mouse at 20 mg/kg, po; assay type: ADME, organism-based; set-up: dose 20 mg/kg, route oral; conditions: in vivo
In short: (§1)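 Fasted male NMRI mice (20–25 g) dosed orally with test drug or vehicle (5% Tween 80) 15 min before 20 µl of 1% formalin injected sc into right hindpaw. Licking/biting time read by visual observation at 20–25 min post-formalin (late phase). Percent decrease versus daily vehicle group; Mann–Whitney U-test; ED50 from Boltzmann sigmoidal fit.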

[3] = biological target: Glutamate NMDA receptor (Rattus norvegicus) (UniProt P35439+Q00959+Q00960+Q00961+Q62645+Q8VHN2+Q9R1M7); assay: Inhibition of NMDA receptor in rat cortical cells assessed as NMDA-evoked increase in intracellular calcium level at 0.1 uM; assay type: cell-based
In short: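 Rat cortical cell culture loaded with Fluo-4/AM. Baseline and NMDA-evoked intracellular Ca2+ changes monitored by fluorimetry on a plate reader. Read-out is inhibition of the NMDA-evoked Ca2+ rise, with percent inhibition taken at 0.1 µM compound. Number of experiments (n) given per compound.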

Glutamate NMDA receptor [4] = assay: Displacement of [3H]Ro-256981 from NMDA receptor in rat forebrain membrane; assay type: cell membranes
In short: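 Binding assay on rat forebrain membrane using tritiated Ro-25,6981 as radioligand.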

Mus musculus [5] = assay: Analgesic activity against formalin-induced pain in po dosed mouse; assay type: ADME, organism-based; in short: as §1

IC50 (Glutamate NMDA receptor [1]) [nM] | Activity (Mus musculus [2]) | inhibition [3] [%] | Ki (Glutamate NMDA receptor [4]) [nM] | Structure (SMILES) | inhibition (Rattus norvegicus) [%] | ED50 (Mus musculus [5]) [mg/kg]
9.1 | Not Active |  |  | O=C(c1cc(=O)c2cc(O)ccc2[nH]1)N1CCC(Cc2ccc(Cl)cc2)CC1 | -5.1 | 
25 |  |  |  | O=C(c1cc2cc(O)ccc2[nH]1)N1CCC(Cc2ccccc2)CC1 | 17.2 | 
9.1 | Not Active |  |  | O=C(c1cc(=O)c2cc(O)ccc2[nH]1)N1CCC(Cc2ccccc2)CC1 | 8.9 | 
 |  |  |  | O=C(c1nc2ccc(O)cc2[nH]1)N1CCC(Cc2ccccc2)CC1 | 21 | 
 |  | 2.6 |  | CC(=O)Nc1ccc2[nH]c(C(=O)N3CCC(Cc4ccccc4)CC3)cc(=O)c2c1 | 12.4 | 
 |  | 4.5 |  | O=C(c1cc(=O)c2ccccc2[nH]1)N1CCC(Cc2ccccc2)CC1 | 1.1 | 
 |  |  |  | C[C@H]([C@@H](O)c1ccc(O)cc1)N1CCC(Cc2ccccc2)CC1 | -2.7 | 
317 |  |  |  | O=C(c1nc(=O)c2cc(O)ccc2[nH]1)N1CCC(Cc2ccccc2)CC1 | 13.9 | 
6.2 |  |  | 4.2 | Cc1ccc(OC2CCN(C(=O)c3cc(=O)c4cc(O)ccc4[nH]3)CC2)cc1 | -3.5 | 8.2
11 |  |  |  | Cc1ccc(CC2CCN(C(=O)c3cc(=O)c4cc(O)ccc4[nH]3)CC2)cc1 | -2.4 | 10.6
49.6 |  |  |  | O=C(c1cc(=O)c2cc(O)ccc2[nH]1)N1CCC(Oc2ccccc2)CC1 | 0.7 | 8.5
21.7 |  |  |  | O=C(c1cc(=O)c2cc3[nH]c(=O)oc3cc2[nH]1)N1CCC(Cc2ccccc2)CC1 | -2.1 | > 20
8.7 |  |  |  | O=C(c1cc(=O)c2cc(O)ccc2[nH]1)N1CCC(Cc2ccc(F)cc2)CC1 | -0.9 | 9.5
7.1 | Not Active |  |  | O=C(c1cc(=O)c2cc(O)ccc2[nH]1)N1CCC(Oc2ccc(Cl)cc2)CC1 | 5.1 | 
 |  | 27.9 |  | O=C(c1cc(=O)c2ccc(O)cc2[nH]1)N1CCC(Cc2ccccc2)CC1 | 9.1 | 
 |  |  |  | O=C(c1cc2ccc(O)cc2[nH]1)N1CCC(Cc2ccccc2)CC1 | 15.6 | 
